According to ChEMBL document CHEMBL1127016, “Inhibitors of the protease from human immunodeficiency virus: synthesis, enzyme inhibition, and antiviral activity of a series of compounds containing the dihydroxyethylene transition-state isostere” (J Med Chem, 1993):

Assays:
[1] = molecular target: Human immunodeficiency virus type 1 protease (Human immunodeficiency virus 1, UniProt Q72874); assay: Inhibition of HIV-1 protease in vitro.
Outline: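 Recombinant HIV-1 protease refolded from E. coli inclusion bodies; substrate peptide H-Val-Ser-Gln-Asn-Tyr-Pro-Ile-Val-OH at 2.5 mM. 30 °C, 100 mM sodium acetate pH 5.5 (MOPS for pH 7), 10% glycerol, 5% ethylene glycol, 0.1% NP-40. Inhibitor added before enzyme, five to seven concentrations; stopped at 30 min with TFA, HPLC; Ki from Dixon plots.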

Vaccinia virus [2] = assay: Anti viral activity against vaccinia virus in CV-1 (monkey kidney) cells at 1 uM.; type: functional; conditions: Orthopoxvirus vaccinia, CV-1, in Primates
Vaccinia virus [3] = assay: Anti viral activity against vaccinia virus in CV-1 (monkey kidney) cells.; type: functional, Orthopoxvirus vaccinia; set-up: concentration or dose not given beside the values

## CC(C)[C@@H](C(=O)N[C@H]1c2ccccc2CC1O)[C@@H](O)[C@H](O)[C@H](CC1CCCCC1)NC(=O)c1ccccc1 (stereo not given in full)
[1]
  Ki: 16 nM

## CCC(C)[C@H](NC(=O)[C@H](C(C)C)[C@@H](O)[C@H](O)C(CC1CCCCC1)NC(=O)c1ccccc1OCSc1ccccc1)C(=O)NCc1nc2ccccc2[nH]1 (stereo not given in full)
Vaccinia virus [2]
  inhibition at 1 µM: 86%
[1]
  Ki: 5 nM

## CC(C)[C@@H](C(=O)N[C@H]1c2ccccc2CC1O)[C@@H](O)[C@H](O)[C@H](CC1CCCCC1)NC(=O)c1ncccc1OCCOc1ccccc1 (stereo not given in full)
[1]
  Ki: > 200 nM

## CCC(C)[C@H](NC(=O)[C@H](C(C)C)[C@@H](O)[C@H](O)[C@H](CC1CCCCC1)NC(=O)c1ncccc1OCCOCCOC)C(=O)NCc1nc2ccccc2[nH]1 (stereo not given in full)
Vaccinia virus [3]
  Inhibition: 0%
[1]
  Ki: 100 nM

## CCC(C)[C@H](NC(=O)[C@H](C(C)C)[C@@H](O)[C@H](O)C(CC1CCCCC1)NC(=O)c1ccccc1OCCOCCOCCOC)C(=O)NCc1nc2ccccc2[nH]1 (stereo not given in full)
Vaccinia virus [2]
  inhibition at 1 µM: 65%
[1]
  Ki: 10 nM

## CC(C)[C@@H](C(=O)N[C@H]1c2ccccc2CC1O)[C@@H](O)[C@H](O)C(CC1CCCCC1)NC(=O)c1ncccc1OCSc1ccccc1 (stereo not given in full)
Vaccinia virus [2]
  inhibition at 1 µM: 0%
[1]
  Ki: 600 nM

## CCC(C)[C@H](NC(=O)[C@H](C(C)C)[C@@H](O)[C@H](O)[C@H](CC1CCCCC1)NC(=O)c1ccccc1OCCOc1ccccc1)C(=O)NCc1nc2ccccc2[nH]1 (stereo not given in full)
Vaccinia virus [3]
  Inhibition: 86%
[1]
  Ki: 8 nM

## CC(C)[C@@H](C(=O)N[C@H]1c2ccccc2CC1O)[C@@H](O)[C@H](O)[C@H](CC1CCCCC1)NC(=O)CCOCCOc1ccccc1 (stereo not given in full)
[1]
  Ki: > 200 nM

## COCCOCCOCCOc1cccnc1C(=O)NC(CC1CCCCC1)[C@@H](O)[C@H](O)[C@H](C(=O)N[C@H]1c2ccccc2CC1O)C(C)C (stereo not given in full)
[1]
  Ki: > 200 nM

## CCC(C)[C@H](NC(=O)[C@H](C(C)C)[C@@H](O)[C@H](O)C(CC1CCCCC1)NC(=O)c1ncccc1OCCOCCOCCOC)C(=O)NCc1nc2ccccc2[nH]1 (stereo not given in full)
Vaccinia virus [2]
  inhibition at 1 µM: 0%
[1]
  Ki: 100 nM

## COCCOCCOCCOc1ccccc1C(=O)NC(CC1CCCCC1)[C@@H](O)[C@H](O)[C@H](C(=O)N[C@H]1c2ccccc2CC1O)C(C)C (stereo not given in full)
[1]
  Ki: > 200 nM

## CC[C@H](C)[C@H](NC(=O)[C@H](C(C)C)[C@@H](O)[C@H](O)[C@H](CC1CCCCC1)NC(=O)c1ccccc1)C(=O)NCc1nc2ccccc2[nH]1
[1]
  Ki: 36 nM

## CC[C@H](C)[C@H](NC(=O)[C@H](C(C)C)[C@@H](O)[C@H](O)[C@H](CC1CCCCC1)NC(=O)C1CCCCC1)C(=O)NCc1ccccn1
[1]
  Ki: 22 nM

## COCCOCCOc1cccnc1C(=O)N[C@@H](CC1CCCCC1)[C@@H](O)[C@H](O)[C@H](C(=O)N[C@H]1c2ccccc2CC1O)C(C)C (stereo not given in full)
[1]
  Ki: > 200 nM

## COCCOCCOc1ccccc1C(=O)N[C@@H](CC1CCCCC1)[C@@H](O)[C@H](O)[C@H](C(=O)N[C@H]1c2ccccc2CC1O)C(C)C (stereo not given in full)
[1]
  Ki: 200 nM

## CCC(C)[C@H](NC(=O)[C@H](C(C)C)[C@@H](O)[C@H](O)[C@H](CC1CCCCC1)NC(=O)CCOCCOc1ccccc1)C(=O)NCc1nc2ccccc2[nH]1 (stereo not given in full)
Vaccinia virus [3]
  Inhibition: 65%
[1]
  Ki: 4 nM

## CC(C)[C@@H](C(=O)N[C@H]1c2ccccc2CC1O)[C@@H](O)[C@H](O)C(CC1CCCCC1)NC(=O)c1ccccc1OCSc1ccccc1 (stereo not given in full)
Vaccinia virus [2]
  inhibition at 1 µM: 0%
[1]
  Ki: 200 nM

## CCC(C)[C@H](NC(=O)[C@H](C(C)C)[C@@H](O)[C@H](O)C(CC1CCCCC1)NC(=O)c1ncccc1OCSc1ccccc1)C(=O)NCc1nc2ccccc2[nH]1 (stereo not given in full)
Vaccinia virus [2]
  inhibition at 1 µM: 0%
[1]
  Ki: 140 nM

## CC(C)[C@@H](C(=O)N[C@H]1c2ccccc2CC1O)[C@@H](O)[C@H](O)[C@H](CC1CCCCC1)NC(=O)c1ccccc1OCCOc1ccccc1 (stereo not given in full)
[1]
  Ki: > 200 nM

## CCC(C)[C@H](NC(=O)[C@H](C(C)C)[C@@H](O)[C@H](O)[C@H](CC1CCCCC1)NC(=O)c1ncccc1OCCOc1ccccc1)C(=O)NCc1nc2ccccc2[nH]1 (stereo not given in full)
Vaccinia virus [3]
  Inhibition: 0%
[1]
  Ki: > 200 nM

## CCC(C)[C@H](NC(=O)[C@H](C(C)C)[C@@H](O)[C@H](O)C(CC1CCCCC1)NC(=O)C(Cc1c[nH]cn1)NC(=O)COc1cccc2ccccc12)C(=O)NCc1ccccn1 (stereo not given in full)
[1]
  Ki: < 1 nM

## CCC(C)[C@H](NC(=O)[C@H](C(C)C)[C@@H](O)[C@H](O)[C@H](CC1CCCCC1)NC(=O)c1ccc(C)cc1OCCOc1ccccc1)C(=O)NCc1nc2ccccc2[nH]1 (stereo not given in full)
Vaccinia virus [3]
  Inhibition: 48%
[1]
  Ki: 48 nM

## CCC(C)[C@H](NC(=O)[C@H](C(C)C)[C@@H](O)[C@H](O)[C@H](CC1CCCCC1)NC(=O)c1ccccc1OCCOCCOC)C(=O)NCc1nc2ccccc2[nH]1 (stereo not given in full)
Vaccinia virus [3]
  Inhibition: 56%
[1]
  Ki: 5 nM
